15 molecules from ChEMBL document CHEMBL1125763, “Structure-activity studies of antitumor agents based on pyrrolo[1,2-a]benzimidazoles: new reductive alkylating DNA cleaving agents” (J Med Chem, 1991) can be followed below.

One experiment concerns WiDr. The experiment can be described thus: In vitro inhibition of WiDr colon cancer cell line. To be noted: Homo sapiens. The experiment is classed as functional, cell-based. In short, it runs like this:
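Cells plated at 50 000 per well in 96-well trays. Drugs dissolved in DMSO as stock, then diluted in buffer and added to wells. IC50 was calculated from concentration–survival curves over a concentration range giving 0–100% survival.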

The subject of experiment [1] is A2780. The experiment can be described thus: In vitro inhibition of 2780/DOX ovarian cancer cell line. The experiment is classed as functional, cell-based. Conditions: Homo sapiens; call rule not given here. In outline:
(§1)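 Cell growth inhibition: cells plated at 50 000/well; drugs dissolved in DMSO as stock and diluted in buffer before addition. IC50 taken from concentration-survival curves over a range of concentrations giving 0-100% survival.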

In experiment [2] the test system is 2008/S. The experiment can be described thus: In vitro inhibition of 2008/S ovarian cancer cell line; NA= Not achievable. The experiment is classed as functional, cell-based, Homo sapiens. In outline: as §1
Experiment [3] concerns A2780. As to the kind of experiment: In vitro inhibition of 2780/S ovarian cancer cell line. The experiment is classed as functional, cell-based. To be noted: Homo sapiens. In short, it runs like this: as §1
Experiment [4] has as its system RPMI-8226. As to the kind of experiment: In vitro inhibition of […] myeloma cancer cell line. Type of experiment: functional, cell-based. Conditions: Homo sapiens. In outline: as §1
Experiment [5] has as its system 2008/R. As to the kind of experiment: In vitro inhibition of 2008/R ovarian cancer cell line; NA= Not achievable. Type of experiment: functional, cell-based, Homo sapiens. In outline:
as §1

The subject of the next experiment is SW480. As to the kind of experiment: In vitro inhibition of SW480 colon cancer cell line. Type of experiment: functional, cell-based. Conditions: Homo sapiens. In short, it runs like this: as §1
Experiment [6] relates to 2008/S. As to the kind of experiment: In vitro inhibition of 2008/S ovarian cancer cell line. To be noted: Homo sapiens. Type of experiment: functional, cell-based. In short, it runs like this:
as §1

The subject of experiment [7] is RPMI-8226. As to the kind of experiment: Dose-Response relationship for DNA single-strand cleavage with the compound in human 8226 multiple myeloma cells at a concentration of 0.1 ug/mL x1 hr. Type of experiment: functional.
In experiment [8] the test system is RPMI-8226. As to the kind of experiment: Dose-Response relationship for DNA single-strand cleavage with the compound in human 8226 multiple myeloma cells at a concentration of 1.0 ug/mL x1 hr. Type of experiment: functional.
The test system of experiment [9] is 2008/R. As to the kind of experiment: In vitro inhibition of 2008/R ovarian cancer cell line. Conditions: Homo sapiens. The experiment is classed as functional, cell-based. In outline: as §1
The test system of experiment [10] is RPMI-8226. As to the kind of experiment: Dose-Response relationship for DNA single-strand cleavage with the compound in human 8226 multiple myeloma cells at a concentration of 10 ug/mL x1 hr. The experiment is classed as functional.
In another experiment the test system is Ovarian carcinoma cell. As to the kind of experiment: Inhibitory activity against ovarian cancer cell line; NA= Not achievable. The experiment is classed as functional, cell-based, Homo sapiens. In outline: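 Fresh human tumor chemosensitivity assay: ovarian cancers removed surgically from patients, minced, and plated on soft agar as a single-cell suspension.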

Usually IC50 stands for the midpoint of a concentration-inhibition curve.

Structures are written as SMILES.

Regarding `CC(=O)OC1CCn2c1nc1c2C(=O)C(C)=C(N(C)C)C1=O` (configuration not stated), 10000 nM corresponded to half-maximal inhibition in the experiment with WiDr (IC50).

The molecule `CC(=O)OC1CCn2c1nc1c2C(=O)C(C)=C(NC(=O)CCl)C1=N` (configuration not stated) displayed a half-maximal inhibitory concentration (IC50) in the experiment on WiDr of 280 nM.

In turn, `CC(=O)OC1CCn2c1nc1c2C(=O)C(C)=CC1=O` (configuration not stated) registered an IC50 with WiDr of 300 nM.

Molecule `CC1=CC(=O)c2nc3n(c2C1=O)CCC3OC(N)=O` (configuration not stated) returned an IC50 in the experiment with WiDr of 10000 nM.

`CC(=O)NC1=C(C)C(=O)c2c(nc3n2CCC3OC(C)=O)C1=N` (configuration not stated) yielded a concentration for half-maximal inhibition (IC50) in the experiment on WiDr of 150 nM.

In the case of `CC(=O)NC1=C(C)C(=O)c2c(nc3n2CCC3)C1=O`, the IC50 in the experiment on WiDr turned out to be 500 nM.

In the experiment with WiDr, `CC1=C(N2CC2)C(=O)c2nc3n(c2C1=O)CCC3` had an IC50 of 15 nM.

In the case of `CC1=C(N2CC2)C(=O)c2nc3n(c2C1=O)CCC3OC(N)=O` (configuration not stated), the concentration for half-maximal inhibition (IC50) in the experiment on A2780 [1] was 200 nM; in the experiment with 2008/S [2], “Not Active”; with A2780 [3] it was 100 nM; with RPMI-8226 [4], 140 nM; with 2008/R [5] it was “Not Active”; with WiDr, 100 nM. For the same molecule, in the experiment with SW480, the IC50 is 19 nM.

On to `CC(=O)NC1=C(C)C(=O)c2c(nc3n2CCC3)C1=N`, for which the half-maximal inhibitory concentration (IC50) in the experiment with WiDr worked out at 10000 nM.

`CC(=O)NC1=C(C)C(=O)c2c(nc3n2CCC3OC(C)=O)C1=O` (configuration not stated): inhibition with WiDr was half-maximal at 6000 nM (IC50).

As for `CC(=O)NC1=C(C)C(=O)c2c(nc3n2CCC3OC(N)=O)C1=O` (configuration not stated), the midpoint of inhibition in the experiment with WiDr, the IC50, lay at 16000 nM.

As to `CC1=C(N(C)C)C(=O)c2nc3n(c2C1=O)CCC3OC(N)=O` (configuration not stated), in the experiment with WiDr, the IC50 stood at 13000 nM.

For the molecule `CC1=C(N(C)C)C(=O)c2nc3n(c2C1=O)CCC3`, the half-maximal inhibitory concentration (IC50) in the experiment on WiDr stood at 13000 nM.

For the molecule `CC(=O)OC1CCn2c1nc1c2C(=O)C(C)=C(N2CC2)C1=O` (configuration not stated), the 50% inhibitory concentration (IC50) in the experiment with A2780 [1] was 16 nM; in the experiment on 2008/S [6] it was 7 nM; in the experiment on A2780 [3] it was 0.6 nM; with RPMI-8226 [4], 100 nM; in the experiment on 2008/R [9] it was 7 nM; in the experiment on WiDr, 10 nM. The IC50 in the experiment on SW480 was 9 nM; in the experiment on Ovarian carcinoma cell it was “Not Active”. In addition, the figures for the Cleavage in the experiment with RPMI-8226 [7], in the experiment with RPMI-8226 [8] and in the experiment with RPMI-8226 [10] were 59, 321 and 469, respectively.

On to `CO[C@@]12[C@H](COC(N)=O)C3=C(C(=O)C(C)=C(N)C3=O)N1C[C@@H]1N[C@@H]12` [MITOMYCIN], for which the concentration for half-maximal inhibition (IC50) in the experiment on A2780 [1] was 200 nM; in the experiment on 2008/S [2] it was “Not Active”; with A2780 [3], 100 nM; in the experiment on RPMI-8226 [4], 200 nM; in the experiment on 2008/R [5], “Not Active”; with WiDr, 10 nM. The molecule further returned a 50% inhibitory concentration (IC50) in the experiment with SW480 of 7 nM.
